Compound activity from PubChem.
S1P1 ag-PAM – S1P1 (human) agonism or agonism potentiation. actives 0.57% (n = 56,000). activation, % at 9.5 µM. P21453. S1P1 CRE-bla cells, forskolin, beta-lactamase FRET, potentiator mode; S1P1 agonist co-added at EC20, 2 nM; 100% = saturating reference agonist, 0% = basal;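 active = activation above a cutoff set at the mean activation of all tested compounds plus 3 SD, cut at about 54% in these data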;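 also: forskolin at 4 µM as EC80 and the EC20 agonist is SEW2871; 100% = SEW2871 at its EC100 plus forskolin at EC80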
Target sequence (P21453 whole entry, looked up): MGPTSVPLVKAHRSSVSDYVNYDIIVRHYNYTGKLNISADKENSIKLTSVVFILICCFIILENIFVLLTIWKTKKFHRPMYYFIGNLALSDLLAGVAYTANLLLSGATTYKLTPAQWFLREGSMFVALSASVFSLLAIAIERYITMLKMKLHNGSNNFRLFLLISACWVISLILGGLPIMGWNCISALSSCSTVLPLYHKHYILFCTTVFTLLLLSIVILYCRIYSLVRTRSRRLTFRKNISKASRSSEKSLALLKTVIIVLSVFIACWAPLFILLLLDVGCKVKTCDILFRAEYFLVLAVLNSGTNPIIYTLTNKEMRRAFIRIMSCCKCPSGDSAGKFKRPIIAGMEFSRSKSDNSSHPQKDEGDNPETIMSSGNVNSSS
5-HT1A blocker – 5-HT1a (human) receptor antagonism | actives 0.68% (n = 62,000) | inhibition, % at 10 µM | CHO 5-HT1a Ga15 NFAT-bla reporter, antagonist mode;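 active = inhibition above the mean of all tested compounds plus 3 SD, cut at about 43% in these data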;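 also: receptor stimulated by 5-CT agonist at 100 nM near EC80; beta-lactamase reporter measured by ratiometric fluorescence of a cleavable substrate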
HTR1E agonist – activates the human 5-HT1E serotonin receptor. P28566. CHO 5-HT1E Ga15 NFAT-bla reporter, FRET; 0% DMSO wells, 100% control agonist wells. activation, % at 6 µM. actives 0.69% (n = 65,000). AID 574;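 active = activation above a set limit, the screen-wide mean activation plus 3 SD, cut at about 8.5% in these data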;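 also: 100% = positive control agonist at 1 µM giving full maximal response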
S1P3 agonist – activates the human S1P3 receptor | Q99500 | S1P3 NFAT-BLA reporter cells, agonism, FRET ratio; relative to 1 µM S1P, basal subtracted | activation, % at 4.5 µM | actives 0.1% (n = 60,000) | AID 373;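 active = activation above the screen-wide mean plus 3 SD, cut at about 4.5% in these data, passing the limit was not always enough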
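Material: Human S1P3 NFAT-BLA reporter CHO cells | Incubation: Overnight plating, 4 h compound 37 °C, 2 h substrate RT | Signal: FRET β-lactamase substrate fluorescence, excitation 405 nm, 460/535 nm emission ratio, background-subtracted | Compound: 4.5 µM final, single dose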
HTR1A agonist – agonists of human 5-HT1a serotonin receptor; activation, % at 10 µM; actives 0.56% (n = 65,000); CHO 5-HT1a Ga15 NFAT-bla reporter, FRET ratio; 0% basal, 100% maximal reference agonist; P08908;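 active = activation above the screen-wide mean activation plus 3 SD, cut at about 19% in these data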;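 also: 0% = DMSO wells and 100% = 5-CT at EC100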
HTR1E antagonist – blocks the human 5-HT1E serotonin receptor; CHO 5-HT1E Ga15 NFAT-bla reporter, FRET, antagonist; inhibition, % at 6 µM; actives 0.99% (n = 65,000); AID 571;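 active = inhibition above a set limit, the mean inhibition across every tested compound plus 3 SD, cut at about 29% in these data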;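 also: signal is the 460 over 535 nm emission ratio of beta-lactamase substrate; 0% = agonist plus DMSO wells and 100% = wells without agonist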
* hit, by the source's call; . = no result given. In the library only some 2.9% were active in any assay of this set; here they are far more common.

SMILES	S1P1 ag-PAM	5-HT1A blocker	HTR1E agonist	S1P3 agonist	HTR1A agonist	HTR1E antagonist
O=C(c1cc2nc3c(c(C(F)(F)F)n2n1)CCc1ccccc1-3)N1CCN2CCCC2C1 (stereo not drawn)	-54	-14	0	1	1	3
COc1cccc(-c2nnc3sc(C4CCCCC4)nn23)c1	80*	.	-1	-1	2	25
Cc1ccc(CNC(=O)C2c3ccccc3C(=O)N3CCc4ccccc4C23)o1 (stereo not drawn)	24	21	-1	0	-3	7
O=C(NC1CCCCC1)C(c1ccccc1F)N(Cc1ccco1)C(=O)Cn1nnc2ccccc21 (stereo not drawn)	-3	55*	-1	-1	1	11
Cn1c(Cn2c(=O)sc3ccccc32)nnc1SCC(=O)Nc1ccc2c(c1)OCO2	19	6	0	-1	0	-20
c1cn(-c2ncnc3sc4c(c23)CCCC4)cn1	15	13	0	-1	-2	-3
C=CCN1CCN(C(c2cc(OC)ccc2OC)c2nnnn2CC2CCCO2)CC1 (stereo not drawn)	11	15	-1	0	-3	7
CCCn1c2ccccc2c2nnc(SCC(=O)Nc3ncccn3)nc21	-31	-6	0	1	9	31*
CCCCn1c(NC(=O)c2ccccc2Cl)c(C#N)c2nc3ccccc3nc21	-37	-13	8	1	27*	7
COc1ccc(NC(=O)CN(c2cc(C)cc(C)c2)S(=O)(=O)c2c(C)n[nH]c2C)cc1	0	4	0	-1	-1	13
COc1ccccc1-c1cc(C(F)(F)F)nc(N2CCCC2)n1	.	-7	-1	.	6	2
OCCN1CCN(Cc2cccc(Oc3ccc(Cl)cc3)c2)CC1	-38	1	10*	-1	0	8
COc1cc2c(C(=O)N3CCN(Cc4ccc5c(c4)OCO5)CC3)cn(C)c(=O)c2cc1OC	.	1	-1	.	0	11
CCOC(=O)C1=C(N)n2c(s/c(=C\c3cccnc3)c2=O)=C(C#N)C1c1cccnc1 (stereo not drawn)	-1	-9	19*	-2	0	-7
CS(=O)(=O)N(CC(=O)N1CCCCCC1)c1ccccc1	-4	12	32*	-1	-1	-2
Cc1cc(C)nc(SC2=CS(=O)(=O)c3ccccc32)n1	43	28	1	-1	0	28
CCCOC(=O)c1ccc(OCC(O)CN2CCN(C(=O)c3ccccc3)CC2)cc1 (stereo not drawn)	-21	3	48*	0	0	0
N#Cc1c(N)n(C2CCCCC2)c2nc3ccccc3nc12	-64	-14	7	6	25*	27
Brc1ccc2[nH]c3nc(SCCN4CCOCC4)nnc3c2c1	-67	3	0	1	0	36*
O=C1C=C(N2CCN(C3=CC(=O)CCC3)CC2)CCC1	11	.	-2	-4	4	-5
O=C(Nc1ccccc1C(=O)N1CCCC1)c1cccc(S(=O)(=O)N2CCCCC2)c1	-9	6	0	-1	-1	-7
COc1ccc(CCNc2ncnc3c2oc2ccccc23)cc1OC	116*	5	0	-1	0	12
COc1ccccc1-c1nn2c(-c3ccccc3Cl)nnc2s1	.	4	-1	-1	-2	-2
O=C(NCC1CCCO1)c1cc2n(n1)C(C(F)(F)F)CC(c1ccc(F)cc1)N2 (stereo not drawn)	-1	-8	0	0	-4	-7
CC(Sc1cccc(C(F)(F)F)c1)C(=O)NC(N)=O (stereo not drawn)	9	12	0	-1	-3	3
SMILES	S1P1 ag-PAM	5-HT1A blocker	HTR1E agonist	S1P3 agonist	HTR1A agonist	HTR1E antagonist
COc1ccc(CNC(C)C2COc3ccccc3O2)c(OC)c1 (stereo not drawn)	-40	12	13*	0	-4	-1
Cn1cc(NC(=O)c2cc(NC(=O)c3cc(NC=O)cn3C)cn2C)cc1C(=O)NCCC(=N)N	0	.	-1	-3	-1	-2
COc1cc2c(cc1NC(=O)CN1C(=O)NC3(CCc4ccccc43)C1=O)oc1ccccc12 (stereo not drawn)	-8	45*	1	-1	-1	-14
Cc1nc(N)sc1-c1nnc(SCC(=O)Nc2nccs2)n1C	13	5	0	-2	0	7
CSCC[C@H](NC(=O)OC(C)(C)C)c1nnc(SCC(=O)Nc2ccc(C)cc2C)o1	.	-3	1	.	0	-15
Clc1cc(Br)ccc1OCCOCCN1CCOCC1	-5	-9	-1	-3	-5	1
CCCCCCC(=O)N(O)C1CC(=O)N(Cc2ccccc2)C1=O (stereo not drawn)	28	30	-1	-2	-7	30*
O=C(O)C1CCCCC1C(=O)NCCc1ccc(Cl)cc1 (stereo not drawn)	-2	-1	21*	0	-4	-13
O=C(CCNS(=O)(=O)c1cccs1)N1CCc2ccccc2C1	8	-7	0	0	-2	-13
O=S(=O)(C/C(=C/CO)S(=O)(=O)c1ccccc1)c1ccccc1	82*	92*	0	-2	-1	106*
CC(C)c1ccc2oc(-c3ccc(N)cc3)nc2c1	54*	9	0	-2	0	1
Nc1cc(OC(=O)c2cccs2)nn1S(=O)(=O)c1ccccc1	-11	8	-1	0	-3	-1
O=S(=O)(NC1CCCCC1)c1ccc(Cl)s1	-25	6	0	0	-2	7
Cc1ccc(C(=O)CCNc2ccc(F)c(Cl)c2)o1	.	-4	0	-1	-2	-1
CCn1c(C)nc2cc(C(=O)OCCC(F)(F)F)ccc21	-13	6	-1	-1	26*	0
CCOC(=O)C(C(=O)OCC)c1cc(Br)c2noc3c2c1C(=O)c1ccccc1-3	.	48*	0	.	-4	32*
CN(C(=O)COC(=O)COc1ccccc1F)C1CCS(=O)(=O)C1 (stereo not drawn)	-14	-7	-1	0	-6	2
COc1cccc(C(=O)Cn2c(=N)n(C)c3ccccc32)c1	-8	47*	1	-1	0	11
CC(NC(=O)CCC(=O)NC(C)C1COc2ccccc2O1)C1COc2ccccc2O1 (stereo not drawn)	4	0	1	1	0	-9
Cc1c(C)[n+](=O)c2c(n1[O-])CCCCC2	2	-6	23*	1	1	-8
Oc1ccccc1-c1cc(-c2ccccc2Cl)[nH]n1	17	24	1	-1	-5	-4
CC1Cc2ccccc2N1C(=O)c1cc2c(=O)n3ccccc3nc2n1C (stereo not drawn)	-57	-14	0	0	3	39*
Nc1nonc1/C(=N/O)N1CCN(CCO)CC1	-7	1	0	-1	-2	-18
